Experimental data published in ChEMBL document CHEMBL4028914, “Structure-Based Design of 6-Chloro-4-aminoquinazoline-2-carboxamide Derivatives as Potent and Selective p21-Activated Kinase 4 (PAK4) Inhibitors” (J Med Chem, 2018).
Active and inactive are the calls of the source. No cut-off for these calls is given here.

Key:
[1] = biological target: T1, Serine/threonine-protein kinase PAK 4 (Homo sapiens, UniProt O96013); test: Inhibition of human PAK4 kinase domain using coumarin and fluorescein-labeled ser/thr20 peptide as substrate preincubated for 15 mins followed by ATP addition measured after 60 mins by Z'-Lyte assay
Target sequence in this assay (O96013 whole entry, the tested form may be a part): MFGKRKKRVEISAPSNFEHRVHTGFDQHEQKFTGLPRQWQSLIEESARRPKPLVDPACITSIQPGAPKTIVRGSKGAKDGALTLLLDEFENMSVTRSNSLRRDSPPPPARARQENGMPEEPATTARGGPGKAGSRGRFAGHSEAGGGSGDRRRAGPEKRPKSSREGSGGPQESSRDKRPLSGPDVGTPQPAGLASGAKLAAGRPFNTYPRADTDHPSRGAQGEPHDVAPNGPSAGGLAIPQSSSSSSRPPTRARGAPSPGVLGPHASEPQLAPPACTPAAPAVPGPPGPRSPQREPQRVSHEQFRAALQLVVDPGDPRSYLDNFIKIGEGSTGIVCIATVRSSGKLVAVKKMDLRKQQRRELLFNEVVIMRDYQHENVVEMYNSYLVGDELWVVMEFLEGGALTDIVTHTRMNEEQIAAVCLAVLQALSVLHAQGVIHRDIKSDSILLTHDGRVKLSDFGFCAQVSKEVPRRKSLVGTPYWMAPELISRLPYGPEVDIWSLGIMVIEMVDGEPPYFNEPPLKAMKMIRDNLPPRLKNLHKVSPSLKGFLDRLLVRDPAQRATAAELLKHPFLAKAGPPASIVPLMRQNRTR

[2] = biological target: T2, Serine/threonine-protein kinase PAK 1 (Homo sapiens, UniProt Q13153); test: Inhibition of human PAK1 kinase domain using coumarin and fluorescein-labeled ser/thr19 peptide as substrate preincubated for 15 mins followed by ATP addition measured after 60 mins by Z'-Lyte assay
T2 sequence (Q13153 whole entry, the tested form may be a part): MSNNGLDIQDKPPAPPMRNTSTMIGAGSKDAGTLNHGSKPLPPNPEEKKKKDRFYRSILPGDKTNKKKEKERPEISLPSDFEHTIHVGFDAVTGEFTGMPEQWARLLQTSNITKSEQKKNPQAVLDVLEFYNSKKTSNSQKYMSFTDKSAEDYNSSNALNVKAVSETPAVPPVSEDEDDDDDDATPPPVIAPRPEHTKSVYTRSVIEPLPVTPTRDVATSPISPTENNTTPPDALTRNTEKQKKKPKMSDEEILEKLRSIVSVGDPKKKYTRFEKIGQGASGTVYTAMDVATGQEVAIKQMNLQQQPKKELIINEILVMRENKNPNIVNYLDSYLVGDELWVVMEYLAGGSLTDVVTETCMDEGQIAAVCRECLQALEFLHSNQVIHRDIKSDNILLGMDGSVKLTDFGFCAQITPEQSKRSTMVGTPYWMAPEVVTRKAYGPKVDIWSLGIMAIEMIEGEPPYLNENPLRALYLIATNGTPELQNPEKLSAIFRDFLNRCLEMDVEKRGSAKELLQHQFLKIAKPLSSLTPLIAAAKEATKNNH
Procedure, shortened: (§1)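 FRET-based Z′-Lyte kinase assay run per the kit instructions. Ki values are the average of at least two duplicate experiments; SEM < ±20%.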

[3] = organism: Homo sapiens; test: Selectivity index, ratio of Ki for human PAK1 to Ki for human PAK4
Procedure, shortened: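 Ratio of PAK1 Ki to PAK4 Ki, both taken from the FRET-based Z′-Lyte assay.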

[4] = biological target: T1, Serine/threonine-protein kinase PAK 4; test: Binding affinity to biotin-labeled human truncated PAK4 kinase domain by surface plasmon resonance assay
Procedure, shortened: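 Binding to the truncated PAK4 was measured by SPR with multiconcentration kinetic analysis. Kd was taken from a 1:1 binding model fit.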
Target sequence in this assay (O96013 whole entry, the tested form may be a part): as the sequence (O96013 whole entry, the tested form may be a part) above

[5] = biological target: T2, Serine/threonine-protein kinase PAK 1; test: Inhibition of PAK1 (unknown origin)
[6] = biological target: T1, Serine/threonine-protein kinase PAK 4; test: Inhibition of PAK4 (unknown origin) using histone H3 as substrate
Target sequence in this assay (O96013 whole entry, the tested form may be a part): as above

[7] = biological target: T1, Serine/threonine-protein kinase PAK 4; test: Binding affinity to human truncated PAK4 kinase domain assessed as change in melting temperature at 20 uM by SYPRO orange dye based differential scanning fluorimetry
Procedure, shortened: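 Melting-temperature shift of the compound–truncated PAK4 complex was measured by differential scanning fluorimetry, relative to the truncated PAK4 protein alone.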
Target sequence in this assay (O96013 whole entry, looked up, the tested form may be a part): as the sequence (O96013 whole entry, the tested form may be a part) above

[8] = test system: A549; test: Antiproliferative activity against human A549 cells up to 72 hrs by MTT assay; format: functional, cell-based
[9] = biological target: T1, Serine/threonine-protein kinase PAK 4; test: Inhibition of human PAK4 in human A549 cells assessed as decrease in phosphorylation of GEF-H1 at Ser810 residue up to 10 uM by Western blotting method; format: cell-based
Target sequence in this assay (O96013 whole entry, looked up, the tested form may be a part): as the sequence (O96013 whole entry, the tested form may be a part) above

[10] = biological target: T1, Serine/threonine-protein kinase PAK 4; test: Inhibition of GST-tagged human PAK4 (295 to 591 residues) expressed in Baculovirus expression system at 0.1 uM by Z'-Lyte assay relative to control
Target sequence in this assay (O96013 whole entry, looked up, the tested form may be a part): as the sequence (O96013 whole entry, the tested form may be a part) above

[11] = biological target: T1, Serine/threonine-protein kinase PAK 4; test: Inhibition of human PAK4 in human A549 cells assessed as decrease in phosphorylation levels of LIMK1 by Western blotting method; format: cell-based
Target sequence in this assay (O96013 whole entry, looked up, the tested form may be a part): as the sequence (O96013 whole entry, the tested form may be a part) above

[12] = test system: NCI-H460; test: Antiinvasive activity against human NCI-H460 cells at 0.5 to 10 uM after 24 hrs by transwell assay; format: functional, cell-based
[13] = biological target: T1, Serine/threonine-protein kinase PAK 4; test: Inhibition of human PAK4 in human A549 cells assessed as decrease in phosphorylation levels of PAK4 at Ser474 residue by Western blot method; format: cell-based
Target sequence in this assay (O96013 whole entry, looked up, the tested form may be a part): as the sequence (O96013 whole entry, the tested form may be a part) above

[14] = test system: HEK293; test: Antiinvasive activity against human HEK293 cells at 0.5 to 10 uM after 24 hrs by transwell assay; format: functional, cell-based
[15] = biological target: T1, Serine/threonine-protein kinase PAK 4; test: Inhibition of human PAK4 in human A549 cells assessed as decrease in MMP2 expression up to 10 uM by Western blotting method; format: cell-based
Target sequence in this assay (O96013 whole entry, looked up, the tested form may be a part): as the sequence (O96013 whole entry, the tested form may be a part) above

[16] = biological target: T1, Serine/threonine-protein kinase PAK 4; test: Inhibition of human PAK4 in human A549 cells assessed as decrease in phosphorylation levels of cofilin by Western blotting method; format: cell-based
[17] = test system: A549; test: Antimigratory activity against human A549 cells at 0.5 to 10 uM after 24 hrs by transwell assay; format: functional, cell-based
[18] = test system: NCI-H460; test: Antimigratory activity against human NCI-H460 cells at 0.5 to 10 uM after 24 hrs by transwell assay; format: functional, cell-based
[19] = test system: A549; test: Antiinvasive activity against human A549 cells at 0.5 to 10 uM after 24 hrs by transwell assay; format: functional, cell-based
[20] = test system: A549; test: Antimigratory activity against human A549 cells at 0.5 to 10 uM after 48 hrs by wound healing assay; format: functional, cell-based
[21] = test system: HEK293; test: Antimigratory activity against human HEK293 cells at 0.5 to 10 uM after 24 hrs by transwell assay; format: functional, cell-based
[22] = biological target: T1, Serine/threonine-protein kinase PAK 4; test: Inhibition of GST-tagged human PAK4 (295 to 591 residues) expressed in Baculovirus expression system by Z'-Lyte assay; procedure, shortened: as §1
Target sequence in this assay (O96013 whole entry, the tested form may be a part): as above

[23] = biological target: Serine/threonine-protein kinase PAK 5 (Homo sapiens, UniProt Q9P286); test: Inhibition of full length recombinant human His-tagged PAK5 […] expressed in Baculovirus expression system by Z'-Lyte assay
Chain of Serine/threonine-protein kinase PAK 5 (Q9P286 whole entry): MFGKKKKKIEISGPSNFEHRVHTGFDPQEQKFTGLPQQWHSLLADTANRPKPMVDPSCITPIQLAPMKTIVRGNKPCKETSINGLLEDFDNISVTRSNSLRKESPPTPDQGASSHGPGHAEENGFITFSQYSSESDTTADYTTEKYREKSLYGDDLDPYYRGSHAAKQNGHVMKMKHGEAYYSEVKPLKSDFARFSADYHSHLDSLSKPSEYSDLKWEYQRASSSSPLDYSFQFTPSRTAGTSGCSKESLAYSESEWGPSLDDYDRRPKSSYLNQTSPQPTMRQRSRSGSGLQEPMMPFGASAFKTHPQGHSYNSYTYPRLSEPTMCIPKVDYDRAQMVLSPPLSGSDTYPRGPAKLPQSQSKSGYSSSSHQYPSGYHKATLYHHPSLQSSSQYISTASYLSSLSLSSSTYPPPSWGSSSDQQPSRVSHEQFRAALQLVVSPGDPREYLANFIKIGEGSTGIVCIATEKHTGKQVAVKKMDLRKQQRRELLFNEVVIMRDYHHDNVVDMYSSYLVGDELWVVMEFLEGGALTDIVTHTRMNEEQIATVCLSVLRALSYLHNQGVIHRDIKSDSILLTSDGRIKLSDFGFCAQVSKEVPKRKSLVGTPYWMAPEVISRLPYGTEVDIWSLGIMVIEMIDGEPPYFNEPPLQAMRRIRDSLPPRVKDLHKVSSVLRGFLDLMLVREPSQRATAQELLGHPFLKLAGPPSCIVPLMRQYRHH

Cc1cc(Nc2nc(C(=O)NC3CCNCC3)nc3ccc(Cl)cc23)n[nH]1
Ki [1]: 325 nM

Cc1cc(Nc2nc(C(=O)N3CCNC(=O)C3)nc3ccc(Cl)cc23)n[nH]1
Ki [1]: 2410 nM

NC1CCN(c2nc(Nc3cn(-c4ccccc4)cn3)c3cc(Cl)ccc3n2)CC1
Ki [1]: 1440 nM

Cc1cc(Nc2nc(C(=O)N(C)C3CCNCC3)nc3ccc(Cl)cc23)n[nH]1
Ki [1]: 576 nM

CC[C@@H]1CN(C(=O)c2nc(Nc3cc(C4CC4)[nH]n3)c3cc(Cl)ccc3n2)CCN1
Ki [2]: 368 nM | Ratio Ki [3]: 61 | Ki [1]: 6 nM

NC1CCN(c2nc(Nc3cc(-c4ccccc4)[nH]n3)c3cc(Cl)ccc3n2)CC1
Ki [1]: 256 nM

CNC1CCN(C(=O)c2nc(Nc3cc(C)[nH]n3)c3cc(Cl)ccc3n2)CC1
Ki [1]: 672 nM

Cc1cc(Nc2nc(N3CCC(N)CC3)nc3ccc(Cl)cc23)n[nH]1
Ki [2]: 1890 nM | Ratio Ki [3]: 18 | Kd [4]: 43 nM | Ki [1]: 99 nM

Cc1cc(Nc2nc(C(=O)N3CCN[C@H](C)C3)nc3ccc(Cl)cc23)n[nH]1
Ki [2]: > 10000 nM | Ratio Ki [3]: > 196 | Ki [1]: 51 nM

C[C@@H]1CN(C(=O)c2nc(Nc3cc(C4CC4)[nH]n3)c3cc(F)ccc3n2)CCN1
Ki [2]: 503 nM | Ratio Ki [3]: 31 | Ki [1]: 16 nM

Cc1cc(Nc2nc(C(=O)N3CCNCC3)nc3ccc(Cl)cc23)n[nH]1
Ki [2]: > 10000 nM | Ratio Ki [3]: > 222 | Kd [4]: 66 nM | Ki [1]: 45 nM

C[C@H]1CN(C(=O)c2nc(Nc3cc(C4CC4)[nH]n3)c3cc(Cl)ccc3n2)CCN1
Ki [2]: 690 nM | Ratio Ki [3]: 25 | Ki [1]: 28 nM

C[C@@H]1CN(C(=O)c2nc(Nc3cc(C4CC4)[nH]n3)c3ccccc3n2)CCN1
Ki [2]: 1070 nM | Ratio Ki [3]: 63 | Ki [1]: 17 nM

COc1ccc2nc(C(=O)N3CCN[C@H](C)C3)nc(Nc3cc(C4CC4)[nH]n3)c2c1
Ki [2]: > 4520 nM | Ratio Ki [3]: > 126 | Ki [1]: 36 nM

COc1cccc(Nc2nc(NCC3CCCO3)c3ccccc3n2)c1 (configuration not stated)
IC50 [5]: 48400 nM | IC50 [6]: 14900 nM

Cc1cc(Nc2nc(C(=O)N3CCN(C)CC3)nc3ccc(Cl)cc23)n[nH]1
Ki [1]: 768 nM

CC1CN(C(=O)c2nc(Nc3cc(C4CC4)[nH]n3)c3cc(Cl)ccc3n2)CC(C)N1 (mixture of isomers)
Ki [2]: > 4520 nM | Ratio Ki [3]: > 40 | Ki [1]: 114 nM

C[C@@H]1CN(C(=O)c2nc(Nc3cc(C4CC4)[nH]n3)c3ccc(Cl)cc3n2)CCN1
Ki [2]: 401 nM | Ratio Ki [3]: 57 | Ki [1]: 7 nM

Cc1cc(Nc2nc(C(=O)NC3CNC3)nc3ccc(Cl)cc23)n[nH]1
Ki [1]: 782 nM

C[C@H]1CNCCN1C(=O)c1nc(Nc2cc(C3CC3)[nH]n2)c2cc(Cl)ccc2n1
Ki [2]: 383 nM | Ratio Ki [3]: 15 | Ki [1]: 26 nM

Cc1cc(Nc2nc(C(=O)N3CCNC[C@H]3C)nc3ccc(Cl)cc23)n[nH]1
Ki [2]: > 4520 nM | Ratio Ki [3]: > 30 | Ki [1]: 151 nM

Cc1cc(Nc2nc(C(=O)N3CCC(C)(O)CC3)nc3ccc(Cl)cc23)n[nH]1
Ki [1]: 3890 nM

Cc1cc(Nc2nc(C(=O)N3CCNC[C@@H]3C)nc3ccc(Cl)cc23)n[nH]1
Ki [2]: > 4520 nM | Ratio Ki [3]: > 21 | Ki [1]: 218 nM

Cc1cc(Nc2nc(C(=O)N3CC(C)NC(C)C3)nc3ccc(Cl)cc23)n[nH]1 (mixture of isomers)
Ki [1]: 119 nM

Cc1cc(Nc2nc(C(=O)N(C)C3CCCNC3)nc3ccc(Cl)cc23)n[nH]1 (racemic)
Ki [1]: 1630 nM

Cc1cc(Nc2nc(C(=O)N3CCN[C@@H](C)C3)nc3ccc(Cl)cc23)n[nH]1
Ki [2]: > 4520 nM | Ratio Ki [3]: > 15 | Ki [1]: 306 nM

Cn1cnc(Nc2nc(N3CCC(N)CC3)nc3ccc(Cl)cc23)c1
Ki [2]: > 10000 nM | Ratio Ki [3]: > 14 | Kd [4]: 156 nM | ΔTm [7]: 0.5 °C | Ki [1]: 710 nM

O=C(c1nc(Nc2cc(C3CC3)[nH]n2)c2cc(Cl)ccc2n1)N1CCNCC1
Ki [2]: 2750 nM | Ratio Ki [3]: 172 | Kd [4]: 16 nM | Ki [1]: 16 nM

C[C@@H]1CNCCN1C(=O)c1nc(Nc2cc(C3CC3)[nH]n2)c2cc(Cl)ccc2n1
Ki [2]: 2080 nM | Ratio Ki [3]: 122 | Ki [1]: 17 nM

C[C@@H]1CN(C(=O)c2nc(Nc3cc(C4CC4)[nH]n3)c3cc(Cl)ccc3n2)CCN1 [listing 1 of 2 here]
Activity [8]: Active | inhibition [9]: Active | inhibition [10]: > 80% | inhibition [11]: Dose-dependent effect | Activity [12]: inactive | inhibition [13]: Dose-dependent effect | Ratio Ki [3]: 346 | Activity [14]: inactive | inhibition [15]: Active | inhibition [16]: Dose-dependent effect | Activity [17]: Active | Activity [18]: inactive | Activity [19]: Active | Activity [20]: Active | Activity [21]: inactive

CC(C)c1cc(Nc2nc(N3CCC(N)CC3)nc3ccc(Cl)cc23)n[nH]1
Ki [1]: 77 nM

C[C@@H]1CN(C(=O)c2nc(Nc3cc(C4CC4)[nH]n3)c3cc(Br)ccc3n2)CCN1
Ki [2]: 2080 nM | Ratio Ki [3]: 190 | Ki [1]: 11 nM

Cc1cc(Nc2nc(C(=O)N3CCOCC3)nc3ccc(Cl)cc23)n[nH]1
Kd [4]: 1940 nM | Ki [1]: 2170 nM

Cc1cc(Nc2nc(C(=O)N3CCC(O)CC3)nc3ccc(Cl)cc23)n[nH]1
Ki [1]: 3820 nM

CC(C)n1cnc(Nc2nc(N3CCC(N)CC3)nc3ccc(Cl)cc23)c1
Ki [1]: 884 nM

C[C@@H]1CN(C(=O)c2nc(Nc3cc(C4CC4)[nH]n3)c3cc(Cl)ccc3n2)CCN1 [listing 2 of 2 here]
Ki [2]: 3110 nM | IC50 [22]: 11.1 nM | IC50 [23]: 15 nM

NC1CCN(c2nc(Nc3cc(C4CC4)[nH]n3)c3cc(Cl)ccc3n2)CC1
Ki [2]: 288 nM | Ratio Ki [3]: 19 | Kd [4]: 6 nM | Ki [1]: 16 nM

Cc1cc(Nc2nc(C(=O)N3CCC(C)(N)CC3)nc3ccc(Cl)cc23)n[nH]1
Ki [1]: 674 nM

Cc1cc(Nc2nc(C(=O)N3CCC(N)CC3)nc3ccc(Cl)cc23)n[nH]1
Ki [1]: 354 nM

NC1CCN(c2nc(Nc3cn(C4CC4)cn3)c3cc(Cl)ccc3n2)CC1
Ki [1]: 652 nM
